# This is a sample that favours compounds with a hit; in the whole collection about 1.6% have one here.
# Rev-erbA mod – modulators of Rev-erb alpha DNA binding, primary screen, biochemical, FITC-DNA, fluorescence polarization, uHTS; Nuclear receptor subfamily 1 group D member 1 (Homo sapiens), P20393; Rev-erbα–FITC-DNA binding, 90 min; activity, % at 10 µM; actives 0.79% (n = 370,000); AID 1259318, 2017;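 active = activity above about 14%, limit read from the data; passing the limit was not always enough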
# PKA-R2B act – activators of PKA-R2B holoenzyme, primary screen, biochemical, fluorescence polarization, Cy5-IP20, human; cAMP-dependent protein kinase catalytic subunit beta (Homo sapiens) + cAMP-dependent …; PKA-R2B holoenzyme dissociation; R2B truncated from residue 108, S112A mutant; 0% DMSO only, 100% 113 µM cGMP; activation, % at 11.4 µM; actives 0.079% (n = 340,000); AID 504700, 2011;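 active = activation above a cutoff set at the mean over all compounds plus 3 SD, cut at about 18% in these data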;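 also: higher means more holoenzyme dissociation and a rise in polarization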
# NR2E3 ag-1 – NR2E3 agonists in two-hybrid cells, primary screen, cell-based, luminescence, CHO-S, Gal4-NCOR/VP16-NR2E3; luciferase; actives 0.35% (n = 360,000); AID 602229, 2012; inhibition of corepressor binding, % at 3.98 µM;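 active = inhibition above the mean of all tested compounds plus 3 SD, cut at about 70% in these data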;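 also: higher means lower luciferase signal from less NR2E3 corepressor binding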
# Target sequence (Q9Y5X4 whole entry, looked up, the tested form may be a part): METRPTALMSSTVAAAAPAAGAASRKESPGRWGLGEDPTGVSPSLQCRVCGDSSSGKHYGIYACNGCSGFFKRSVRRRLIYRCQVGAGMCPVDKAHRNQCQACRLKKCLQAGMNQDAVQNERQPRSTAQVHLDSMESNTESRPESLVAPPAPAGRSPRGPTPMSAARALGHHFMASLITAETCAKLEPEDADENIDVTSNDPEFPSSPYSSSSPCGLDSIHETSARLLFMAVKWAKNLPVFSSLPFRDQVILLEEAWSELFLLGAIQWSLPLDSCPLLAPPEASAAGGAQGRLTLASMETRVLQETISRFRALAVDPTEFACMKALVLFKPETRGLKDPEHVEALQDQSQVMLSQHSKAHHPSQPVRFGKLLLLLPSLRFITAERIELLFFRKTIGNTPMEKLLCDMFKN
# PG9 binder – binders of HIV-1 gp120 antibody PG9, primary screen, biochemical, TR-FRET | AID 624416, 2012 | inhibition, % at 6.7 µM | TR-FRET gp120-PG9 antibody binding | actives 0.43% (n = 360,000) | HIV-1 gp120 / PG9 antibody interaction; in the data active = inhibition above about 8.5%
# NR2E3 ag-2 – inhibitors of NR2E3-RetCOR corepressor binding, primary screen, NR2E3 agonist project, biochemical, TR-FRET, GST-NR2E3, biotin-RetCOR | AID 2300, 2010 | Photoreceptor-specific nuclear receptor (Homo sapiens), Q9Y5X4 | actives 0.12% (n = 320,000) | inhibition of corepressor binding, % at 4.78 µM | 1536-well;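 active = percent inhibition above the cutoff of mean plus 3 SD of all tested compounds, set per screening campaign, cut at about 20% in these data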
#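 system = GST-tagged NR2E3 plus biotinylated RetCOR corepressor | input = 1.35 nM GST-NR2E3 | also added = 7 nM biotin-RetCOR | schedule = 5 h incubation at 4 °C | measured by = TR-FRET with europium anti-GST and streptavidin-D2, 340 nm excitation | read-out = percent loss of FRET ratio relative to control wells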
# PKA-R1A activ – activators of PKA-R1A holoenzyme, primary screen, biochemical, fluorescence polarization, Cy5-IP20, bovine R1A, mouse PKAc; PKA-R1A dissociation; scaled: DMSO 0%, 113 µM cGMP 100%; activation, % at 11.4 µM; actives 0.083% (n = 340,000); AID 504707, 2011;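 active = percent activation above the mean of all tested compounds plus 3 SD, cut at about 19% in these data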;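 also: higher means more PKAc released from R1A so a rise in polarization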
# NR2E3 ag confirm – NR2E3 agonist confirmation in cells, cell-based, luminescence, CHO-S two-hybrid; inhibition, % at 3.98 µM; shares compounds with NR2E3 ag-1; CHO-S mammalian two-hybrid NR2E3-NCOR, luciferase luminescence; actives 51% (n = 2,300);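 active = average inhibition above a cutoff equal to the mean inhibition of all tested compounds plus one SD, cut at about 70% in these data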
# GAL4-VP16 luc – GAL4-VP16 reporter modulators, confirmation, counter-screen for NR2E3 agonist project, cell-based, luminescence, CHO-S, high throughput | shares compounds with NR2E3 ag-1 | CHO-S GAL4-VP16 luciferase reporter | inhibition, % at 3.98 µM | actives 29% (n = 2,300);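 active = mean inhibition above a cutoff equal to the average over all tested compounds plus one standard deviation, cut at about 70% in these data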;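 also: luciferase from a UAS reporter driven by GAL4-VP16 transactivation; higher means less reporter light so more repression of VP16 activity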
# Hits are given with their value; . = inactive; / = not tested or not shown.
SMILES,Rev-erbA mod,PKA-R2B act,NR2E3 ag-1,PG9 binder,NR2E3 ag-2,PKA-R1A activ,NR2E3 ag confirm,GAL4-VP16 luc
CC(C)(C)c1ccc(-n2ncc3c2CCCC3NC(=O)CCN2CCCCC2=O)cc1 (configuration not stated),.,.,.,.,.,.,.,.
O=C(NCc1cccc2ccccc12)Nc1ccccc1,.,.,.,.,.,.,/,/
Cc1[nH]oc(=O)c1N=Nc1ccccc1,.,.,74.8,.,.,.,.,.
O=C(Nc1ccccc1C(=O)Nc1nnc(C(F)(F)F)s1)c1ccccc1Cl,.,.,100,.,.,.,101,93
CCc1ccc(OC)c(S(=O)(=O)Nc2ccc(Cc3ccncc3)cc2)c1,.,.,98.7,.,.,.,85.9,73.8
Cc1ccc(C(C#N)c2ccc(C(=O)c3ccc(F)cc3)cc2)cc1 (configuration not stated),.,.,.,.,.,.,.,.
COc1ccc(NC(=O)c2ccc(-c3ccccc3)cc2)cc1NS(=O)(=O)c1ccc(F)cc1,.,.,.,.,.,.,.,.
Cc1cccc(N2CCN(S(=O)(=O)c3ccc4c(c3)NC(=O)C(C)S4)CC2)c1C (configuration not stated),.,.,.,.,.,.,.,.
CC(C)Cn1c(N)c(C(=O)CSc2ccccc2)c(=O)n(C)c1=O,.,.,.,.,.,.,/,/
COc1cccc(CNc2nc(NCC3CC3)nc3ccsc23)c1,.,/,84,.,/,/,.,.
Cc1nnnn1/C(=C\c1ccccc1)C(=O)OCC(=O)Nc1cccc(S(=O)(=O)N(C)C)c1,.,.,.,.,.,.,/,/
CCc1cccc(NS(=O)(=O)c2ccc3c(c2)n(C)c(=O)n3C)c1,.,.,.,.,.,.,.,.
O=C(Nc1nc(-c2ccccc2)cs1)c1ccccc1NS(=O)(=O)c1ccc(F)cc1,.,.,95,.,.,.,99,85
CCCCCCC(=O)N1C/C=C\C(c2ccc(OC)cc2)N(Cc2ccc(F)cc2)C(=O)C1 (configuration not stated),.,.,.,.,.,.,.,.
Cn1nc(C(=O)NC2CCCCC2)c2c1-c1ccccc1SC2,.,.,.,.,.,.,/,/
O=C(Cc1ccc(Cl)cc1)Nc1ccncc1,.,.,.,.,.,.,/,/
CCOC(=O)N[C@H](C(=O)N1CCC[C@H]1C(=O)NCCc1ccccc1Cl)C1CCCCC1,.,/,/,.,/,/,/,/
CC(C)n1c(-c2ccc(C(C)(C)C)cc2)n[nH]c1=S,.,.,79,.,.,.,84,.
CC1=[N+](C)c2c(ccc3cccnc23)C1(C)C,.,31,92,.,/,24,99,85
O=C1OC(c2ccc(O)cc2)(c2ccc(O)cc2)c2ccccc21,.,.,.,.,.,.,/,/
COc1ccc(-c2nnc3sc(-c4ccccn4)nn23)cc1,/,/,/,/,.,/,/,/
COc1ccccc1C(=O)n1ccc2ccc(-c3ccc4ccn(Cc5ccccc5)c4c3)cc21,.,/,/,/,/,/,/,/
CCCOc1ccc(/C(O)=C2/C(=O)C(=O)N(CCOC)C2c2cccnc2)cc1 (configuration not stated),.,/,/,.,.,/,/,/
Cc1cc(Nc2cccc(Cl)c2)nc(NCc2ccccc2)n1,.,.,93.1,.,.,.,95.6,76.1
COc1ccc(OC)c(C(=O)CSc2nnc(SCc3cccc4ccccc34)s2)c1,.,/,/,/,/,/,/,/
SMILES,Rev-erbA mod,PKA-R2B act,NR2E3 ag-1,PG9 binder,NR2E3 ag-2,PKA-R1A activ,NR2E3 ag confirm,GAL4-VP16 luc
O=C(OCCN1CCN(C2CN(Cc3cn(Cc4ccc([N+](=O)[O-])cc4)nn3)S(=O)(=O)C2)CC1)c1cc2ccccc2o1 (configuration not stated),.,/,/,/,/,/,/,/
Cc1sc2ncnc(NCc3ccccc3)c2c1C,.,.,.,.,.,.,89,71
CC1(C(=O)Nc2ccccc2)CCN1C(=O)Cc1ccc(-c2ccccc2)cc1 (configuration not stated),.,/,.,.,/,/,.,.
CCN(CC(=O)Nc1c(F)cccc1F)C(=O)c1ccc(N2CCCCC2)c([N+](=O)[O-])c1,.,.,.,.,.,.,.,.
COC(=O)[C@H](CC(C)C)N(Cc1cn(Cc2ccc(C)cc2)nn1)S(=O)(=O)c1ccc(F)cc1Br,.,/,/,/,/,/,/,/
Cc1cccc(NC(=O)C(C)C(=O)c2ccccc2)c1 (configuration not stated),.,.,.,.,/,.,/,/
Cc1cc(C)n(Cc2ccc(C(=O)O)cc2)n1,.,.,.,.,.,.,/,/
CC(C)Cn1c(N)c(C(=O)COC(=O)CC23CC4CC(CC(C4)C2)C3)c(=O)n(C)c1=O,.,.,94,.,.,.,93,76
CN(Cc1cn(CC2CCCCC2)nn1)S(=O)(=O)c1ccccc1Br,.,/,/,/,/,/,/,/
Cc1c(C(=O)Nc2ccc(OC(F)(F)F)cc2)sc2nc3n(c(=O)c12)CCC3,.,.,77,.,.,.,88,.
COc1ccc(Cl)cc1NC(=O)CN(C)C(=O)c1ccc(N2CCCCCC2)c([N+](=O)[O-])c1,.,.,.,.,.,.,.,.
Cc1sc2ncnc(NCC3COc4ccccc4O3)c2c1C (configuration not stated),.,.,92,.,.,.,97,89

# Assay outcomes as filed in PubChem.
